From ChEMBL document CHEMBL4406834, “Phenylthiazoles with nitrogenous side chain: An approach to overcome molecular obesity” (Eur J Med Chem, 2019) come the findings set out here.

Structures are written as SMILES. ≈ marks a conversion by molar mass, not a printed value.

Series [1] concerns Staphylococcus aureus. Description: Antibacterial activity against intracellular methicillin resistant Staphylococcus aureus USA400 infected in mouse J774 cells assessed as reduction in intracellular bacterial cells at 2 times MIC concentration incubated for 24 hrs followed by re-plating on TSA plate for 18 to 22 hrs by serial dilution method relative to control. It counts as functional. A digest of the protocol: (§1)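 J774 murine macrophages in DMEM + 10% FBS, 37 °C, 5% CO2, infected with MRSA USA400 at MOI ~10:1 for 1 h. Washed with gentamicin 100 µg/mL to kill extracellular bacteria. […] Cells lysed with 0.1% Triton-X, serially diluted in PBS, plated on TSA for 18-22 h, CFU counted. One-way ANOVA with Dunnett's test.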

Series [2] has as its system Staphylococcus aureus. Description: Antibacterial activity against intracellular methicillin resistant Staphylococcus aureus USA400 infected in mouse J774 cells assessed as log10 reduction in intracellular bacterial cells at 2 times MIC concentration incubated for 24 hrs followed by re-plating on TSA plate for 18 to 22 hrs by serial dilution method. Format: functional. A digest of the protocol:
as §1

For the next series, the system named is Streptococcus pneumoniae. Description: Bactericidal activity against cephalosporin-resistant Streptococcus pneumoniae ATCC 51916 incubated for 18 to 20 hrs followed by replating on tryptic soy agar plate and further incubated for 18 to 24 hrs by CLSI-based broth microdilution assay. It counts as functional. The essentials: (§2)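 MBC: after the broth microdilution MIC (CAMHB, ~5 × 10^5 CFU/mL, 37 °C, 18-20 h), 4 µL from wells without growth plated onto tryptic soy agar. Plates incubated 37 °C for 18-20 h. MBC is the lowest concentration giving 99.9% reduction in growth.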
A general note: Dilution methods test growth across graded concentrations, often in twofold steps.

Another series deals with Enterococcus faecalis. Kind of series: Bactericidal activity against vancomycin-resistant Enterococcus faecalis ATCC 51299 incubated for 18 to 20 hrs followed by replating on tryptic soy agar plate and further incubated for 18 to 24 hrs by CLSI-based broth microdilution assay. It counts as functional. A digest of the protocol:
as §2

The subject of series [3] is Staphylococcus aureus. Description: Bactericidal activity against vancomycin-resistant Staphylococcus aureus 10 incubated for 18 to 20 hrs followed by replating on tryptic soy agar plate and further incubated for 18 to 24 hrs by CLSI-based broth microdilution assay. It counts as functional. A digest of the protocol: as §2
Series [4] deals with Staphylococcus aureus. Kind of series: Bactericidal activity against methicilline-resistant Staphylococcus aureus NRS386 USA700 incubated for 18 to 20 hrs followed by replating on tryptic soy agar plate and further incubated for 18 to 24 hrs by CLSI-based broth microdilution assay. Format: functional. A digest of the protocol:
as §2

The subject of series [5] is Staphylococcus aureus. Description: Bactericidal activity against methicilline-resistant Staphylococcus aureus NRS123 USA400 incubated for 18 to 20 hrs followed by replating on tryptic soy agar plate and further incubated for 18 to 24 hrs by CLSI-based broth microdilution assay. It counts as functional. A digest of the protocol: as §2
The subject of series [6] is Staphylococcus aureus. Description: Bactericidal activity against methicilline-resistant Staphylococcus aureus NRS-119 incubated for 18 to 20 hrs followed by replating on tryptic soy agar plate and further incubated for 18 to 24 hrs by CLSI-based broth microdilution assay. Format: functional. The essentials: as §2
The test system of series [7] is Staphylococcus aureus. Description: Bactericidal activity against methicilline-sensitive Staphylococcus aureus NRS-107 incubated for 18 to 20 hrs followed by replating on tryptic soy agar plate and further incubated for 18 to 24 hrs by CLSI-based broth microdilution assay. Format: functional. A digest of the protocol: as §2
In series [8] the test system is Staphylococcus aureus. Description: Antibacterial activity against vancomycin-resistant Staphylococcus aureus 10 after 18 to 20 hrs by CLSI-based broth microdilution assay. Format: functional. A digest of the protocol: (§3)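 Broth microdilution per CLSI. Strains grown aerobically overnight on tryptone soy agar at 37 °C, adjusted to 0.5 McFarland, then diluted in cation-adjusted Mueller-Hinton broth to about 5 × 10^5 CFU/mL. Compounds (10 mg/mL DMSO stocks) serially diluted. Incubated aerobically at 37 °C for 18-20 h. MIC is the lowest concentration with no visible growth.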

The test system of series [9] is Staphylococcus aureus. Description: Antibacterial activity against methicilline-resistant Staphylococcus aureus NRS386 USA700 after 18 to 20 hrs by CLSI-based broth microdilution assay. Format: functional. The essentials: as §3
In series [10] the test system is Staphylococcus aureus. Description: Antibacterial activity against methicilline-resistant Staphylococcus aureus NRS384 USA300 after 18 to 20 hrs by CLSI-based broth microdilution assay. Format: functional. The essentials: as §3
The subject of series [11] is Staphylococcus aureus. Kind of series: Antibacterial activity against methicilline-resistant Staphylococcus aureus NRS-119 after 18 to 20 hrs by CLSI-based broth microdilution assay. Format: functional. A digest of the protocol: as §3
The nature of series [12]: Cmax in Sprague-Dawley rat at 50 mg/kg, po administered via gavage measured after 90 mins by LC-MS/MS analysis. The arrangement: dose 50 mg/kg, route oral. Format: ADME, organism-based. The note with it: in vivo. The essentials:
(§4)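 Three male naïve Sprague-Dawley rats received a single oral gavage dose of 50 mg/kg in 2% ethanol/48% PEG 400/50% water. Blood was collected into EDTA-K2 tubes over 12 h after dosing. Plasma was protein-precipitated with acetonitrile and compound concentration quantified by LC/MS/MS.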

Series [13] is described as follows: Tmax in Sprague-Dawley rat at 50 mg/kg, po administered via gavage measured over 12 hrs by LC-MS/MS analysis. It counts as ADME, organism-based. Conditions: in vivo. The essentials: as §4
The nature of series [14]: Clearance in Sprague-Dawley rat at 50 mg/kg, po administered via gavage after 12 hrs by LC-MS/MS analysis. It counts as ADME, organism-based. The note with it: in vivo. The essentials:
as §4

Series [15] can be described thus: Volume of drug distribution in Sprague-Dawley rat at 50 mg/kg, po administered via gavage measured over 12 hrs by LC-MS/MS analysis. It counts as ADME, organism-based. The note with it: in vivo. The essentials:
as §4

Series [16] in a line: Half life in Sprague-Dawley rat at 50 mg/kg, po administered via gavage measured over 12 hrs by LC-MS/MS analysis. Format: ADME, organism-based. The note with it: in vivo. The essentials:
as §4

In series [17] the test system is HaCaT. Description: Cytotoxicity against human HaCaT cells up to 64 ug/ml after 2 hrs by MTS assay. It counts as cell-based. In general terms: Tetrazolium dyes change colour on reduction, which living cells bring about.
The test system of series [18] is Caco-2. Description: Cytotoxicity against human Caco2 cells up to 64 ug/ml after 2 hrs by MTS assay. It counts as cell-based. Conditions: caco-2, 2 h.
Series [19] has as its system Klebsiella pneumoniae. Description: Antibacterial activity against Klebsiella pneumoniae BAA-1706. Format: functional.
In series [20] the test system is Escherichia coli. Description: Bactericidal activity against TolC-deficient Escherichia coli JW55031. Format: functional.
Series [21] concerns Escherichia coli. Description: Bactericidal activity against Escherichia coli ATCC 25922. Format: functional.
In series [22] the test system is Klebsiella pneumoniae. Description: Bactericidal activity against Klebsiella pneumoniae BAA-1706. Format: functional.
The next series relates to J774. Kind of series: Cytotoxicity against mouse J774 cells after 24 hrs by MTS assay. The note with it: j774, 24 h. Format: cell-based. A digest of the protocol: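 J774 murine macrophages were incubated with compound for 24 h, then given MTS reagent for 4 h. Absorbance was read at OD490.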
Series [23] concerns HaCaT. Description: Cytotoxicity against human HaCaT cells up to 32 ug/ml after 2 hrs by MTS assay. Format: cell-based.
For series [24], the system named is Caco-2. Kind of series: Cytotoxicity against human Caco2 cells up to 32 ug/ml after 2 hrs by MTS assay. It counts as cell-based. The note with it: caco-2, 2 h.

With `C/C(=N\NC(=N)N)c1sc(-c2ccc(N3CCCCC3)cc2)nc1C`, the “inhibition (INH)” value with Staphylococcus aureus [1] was determined as 93.2%. Moreover, the Activity is 1.18 log10CFU/ml in the series on Staphylococcus aureus [2], “Non-Toxic” with HaCaT [17], “Non-Toxic” in the series on Caco-2 [18] and “Non-Toxic” in the series with J774. In addition, the MBC (as a rule, the smallest concentration meeting the test's criterion for killing) was 16 µg/mL (≈ 44.9 µM) against Streptococcus pneumoniae; 64 µg/mL (≈ 180 µM) against Enterococcus faecalis; 16 µg/mL (≈ 44.9 µM) in the series with Staphylococcus aureus [3]; 16 µg/mL (≈ 44.9 µM) against Staphylococcus aureus [4]; 16 µg/mL (≈ 44.9 µM) in the series with Staphylococcus aureus [5]; 16 µg/mL (≈ 44.9 µM) in the series on Staphylococcus aureus [6]. Moreover, the MBC came out at 8 µg/mL (≈ 22.4 µM) against Staphylococcus aureus [7], 32 µg/mL (≈ 89.8 µM) in the series on Escherichia coli [20], 64 µg/mL (≈ 180 µM) against Escherichia coli [21] and 64 µg/mL (≈ 180 µM) in the series with Klebsiella pneumoniae [22]. The MIC (in general, the smallest concentration in the dilution series that meets the test's criterion for growth inhibition) with Staphylococcus aureus [8] stood at 4 µg/mL (≈ 11.2 µM); in the series on Staphylococcus aureus [9], 4 µg/mL (≈ 11.2 µM); against Staphylococcus aureus [10], 4 µg/mL (≈ 11.2 µM); against Staphylococcus aureus [11] it was 4 µg/mL (≈ 11.2 µM); in the series on Klebsiella pneumoniae [19], 64 µg/mL (≈ 180 µM). The Cmax – broadly, the peak of the concentration-time curve – in series [12] lay within 9700 to 10000 ng/mL. In series [13], the time of peak concentration (Tmax) (as a rule, the time from dosing to the highest level) stood at 1.3 h. Also, the CL/F (usually the apparent clearance, not corrected for the fraction that reaches the circulation) in series [14] is 12.7 mL/min. The same compound had a Vd in series [15] of 4.42 L. Besides, the half-life (commonly the time needed for the level to fall by half in the phase considered) in [16] is 4 h.

Take `C/C(=N\NC(=N)N)c1sc(-c2ccc(N3CCCC(C)C3)cc2)nc1C` (configuration not stated): the minimal bactericidal concentration (MBC) with Streptococcus pneumoniae was found to be 16 µg/mL (≈ 43.2 µM); with Enterococcus faecalis, 32 µg/mL (≈ 86.4 µM); in the series with Staphylococcus aureus [3] it was 16 µg/mL (≈ 43.2 µM); in the series on Staphylococcus aureus [4] it was 8 µg/mL (≈ 21.6 µM); against Staphylococcus aureus [5], 16 µg/mL (≈ 43.2 µM); against Staphylococcus aureus [6] it was 16 µg/mL (≈ 43.2 µM). In addition, the MBC against Staphylococcus aureus [7] stood at 16 µg/mL (≈ 43.2 µM); against Escherichia coli [20] it was 16 µg/mL (≈ 43.2 µM); in the series on Escherichia coli [21], 32 µg/mL (≈ 86.4 µM); against Klebsiella pneumoniae [22], 32 µg/mL (≈ 86.4 µM). In addition, the MIC was 8 µg/mL (≈ 21.6 µM) against Staphylococcus aureus [8]; 8 µg/mL (≈ 21.6 µM) with Staphylococcus aureus [9]; 4 µg/mL (≈ 10.8 µM) against Staphylococcus aureus [10]; 8 µg/mL (≈ 21.6 µM) in the series with Staphylococcus aureus [11]; 16 µg/mL (≈ 43.2 µM) against Klebsiella pneumoniae [19]. Moreover, the Activity result with HaCaT [23] and in the series on Caco-2 [24] was “Non-Toxic” in each case.
